Measurements published in ChEMBL document CHEMBL1139290, “Design, synthesis, and pharmacological and pharmacokinetic evaluation of 3-phenyl-5-pyridyl-1,2,4-triazole derivatives as xanthine oxidoreductase inhibitors” (Bioorg Med Chem Lett, 2009).

What was measured:
[1] = molecular target: Xanthine dehydrogenase/oxidase (Bos taurus, UniProt P80457); experiment: Inhibition of bovine milk xanthine oxidoreductase
In short: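 Bovine milk XO (2 mU/mL) with 15 µM xanthine in 50 mM phosphate buffer, pH 7.4, at 25 °C, with or without compound. Uric acid formation read as absorbance rise at 292 nm. Initial rate taken from 0 to 2.5 min and used for IC50.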

Rattus norvegicus [2] = experiment: Reduction of uric acid level in rat serum at 0.3 mg/kg, po after 6 hrs by phosphotungstic acid method; assay type: functional; set-up: scale not given: the % may be the effect or the level left
In short: (§1)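 Rats dosed orally. Blood drawn from the orbital sinus 6 h post-dose, clotted 1 h at room temperature and centrifuged. Serum uric acid measured by the phosphotungstic acid method.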

Cytochrome P450 1A2 = molecular target: T1, Cytochrome P450 1A2 (Homo sapiens, UniProt P05177); experiment: Inhibition of human CYP1A2; assay type: ADME
T1 sequence (P05177 whole entry): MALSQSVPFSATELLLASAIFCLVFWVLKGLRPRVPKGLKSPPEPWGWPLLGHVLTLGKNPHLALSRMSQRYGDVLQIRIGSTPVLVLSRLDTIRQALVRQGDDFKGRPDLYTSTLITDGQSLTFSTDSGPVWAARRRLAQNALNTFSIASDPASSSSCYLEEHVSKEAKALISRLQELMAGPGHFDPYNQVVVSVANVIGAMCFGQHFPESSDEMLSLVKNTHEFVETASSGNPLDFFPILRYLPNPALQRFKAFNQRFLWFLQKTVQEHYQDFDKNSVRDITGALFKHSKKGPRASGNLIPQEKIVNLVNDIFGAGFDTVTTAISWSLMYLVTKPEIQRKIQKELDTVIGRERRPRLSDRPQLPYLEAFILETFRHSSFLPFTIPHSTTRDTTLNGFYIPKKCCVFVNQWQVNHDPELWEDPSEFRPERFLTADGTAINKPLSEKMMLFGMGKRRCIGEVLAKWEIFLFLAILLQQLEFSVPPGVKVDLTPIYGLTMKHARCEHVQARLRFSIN

Cytochrome P450 2C9 = Cytochrome P450 2C9 (Homo sapiens, UniProt P11712); experiment: Inhibition of human CYP2C9; assay type: ADME
Chain of Cytochrome P450 2C9 (P11712 whole entry): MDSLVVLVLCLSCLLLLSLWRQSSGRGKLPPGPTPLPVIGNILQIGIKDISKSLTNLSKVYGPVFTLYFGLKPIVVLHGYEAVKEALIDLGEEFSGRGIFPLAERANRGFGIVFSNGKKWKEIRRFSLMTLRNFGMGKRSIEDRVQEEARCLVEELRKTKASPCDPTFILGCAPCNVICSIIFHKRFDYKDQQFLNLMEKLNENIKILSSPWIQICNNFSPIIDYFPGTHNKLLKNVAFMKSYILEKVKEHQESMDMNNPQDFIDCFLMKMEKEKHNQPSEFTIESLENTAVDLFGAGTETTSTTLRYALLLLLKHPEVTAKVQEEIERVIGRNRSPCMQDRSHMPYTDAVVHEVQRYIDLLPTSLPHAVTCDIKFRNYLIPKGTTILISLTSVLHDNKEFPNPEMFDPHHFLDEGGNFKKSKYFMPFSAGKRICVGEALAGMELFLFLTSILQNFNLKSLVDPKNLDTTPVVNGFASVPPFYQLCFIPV

Cytochrome P450 2C19 = Cytochrome P450 2C19 (Homo sapiens, UniProt P33261); experiment: Inhibition of human CYP2C19; assay type: ADME
Chain of Cytochrome P450 2C19 (P33261 whole entry): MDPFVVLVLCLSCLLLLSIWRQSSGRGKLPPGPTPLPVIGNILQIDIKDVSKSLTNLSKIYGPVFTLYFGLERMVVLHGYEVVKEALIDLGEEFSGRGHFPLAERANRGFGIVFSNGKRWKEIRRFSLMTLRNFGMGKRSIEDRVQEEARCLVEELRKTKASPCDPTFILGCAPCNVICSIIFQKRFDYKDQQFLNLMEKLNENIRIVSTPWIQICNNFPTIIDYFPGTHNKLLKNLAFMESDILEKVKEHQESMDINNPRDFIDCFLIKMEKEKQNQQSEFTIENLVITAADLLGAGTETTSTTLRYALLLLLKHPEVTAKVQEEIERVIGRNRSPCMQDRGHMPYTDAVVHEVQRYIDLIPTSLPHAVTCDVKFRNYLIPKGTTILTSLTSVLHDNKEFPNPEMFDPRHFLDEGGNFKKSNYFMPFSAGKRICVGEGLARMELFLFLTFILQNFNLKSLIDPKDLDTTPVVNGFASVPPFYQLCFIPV

Cytochrome P450 2D6 = Cytochrome P450 2D6 (Homo sapiens, UniProt P10635); experiment: Inhibition of human CYP2D6; assay type: ADME
Chain of Cytochrome P450 2D6 (P10635 whole entry): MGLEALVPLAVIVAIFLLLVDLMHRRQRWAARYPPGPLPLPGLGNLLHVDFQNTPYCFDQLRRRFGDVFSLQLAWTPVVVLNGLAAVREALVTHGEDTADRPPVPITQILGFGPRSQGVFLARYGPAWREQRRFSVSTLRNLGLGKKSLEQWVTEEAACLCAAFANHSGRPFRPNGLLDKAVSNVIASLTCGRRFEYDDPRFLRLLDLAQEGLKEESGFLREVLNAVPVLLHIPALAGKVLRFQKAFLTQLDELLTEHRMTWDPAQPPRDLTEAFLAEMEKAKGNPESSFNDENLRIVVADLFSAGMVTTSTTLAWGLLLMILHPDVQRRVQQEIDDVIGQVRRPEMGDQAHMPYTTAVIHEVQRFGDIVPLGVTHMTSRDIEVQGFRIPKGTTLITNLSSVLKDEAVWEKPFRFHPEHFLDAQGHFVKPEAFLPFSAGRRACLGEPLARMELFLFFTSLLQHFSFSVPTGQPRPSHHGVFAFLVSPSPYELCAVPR

[3] = Cmax in rat at 1 mg/kg, po; assay type: ADME, organism-based; set-up: dose 1 mg/kg, route oral; settings: in vivo
In short: (§2)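 Compounds given orally to rats; blood taken from the jugular vein at set times and centrifuged to plasma. Plasma aliquots were mixed with acetonitrile containing an internal standard, then centrifuged.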

CYP3A4 = CYP3A4 (Homo sapiens, UniProt P08684); experiment: Inhibition of human CYP3A4 at 10 uM; assay type: ADME
Chain of CYP3A4 (P08684 whole entry): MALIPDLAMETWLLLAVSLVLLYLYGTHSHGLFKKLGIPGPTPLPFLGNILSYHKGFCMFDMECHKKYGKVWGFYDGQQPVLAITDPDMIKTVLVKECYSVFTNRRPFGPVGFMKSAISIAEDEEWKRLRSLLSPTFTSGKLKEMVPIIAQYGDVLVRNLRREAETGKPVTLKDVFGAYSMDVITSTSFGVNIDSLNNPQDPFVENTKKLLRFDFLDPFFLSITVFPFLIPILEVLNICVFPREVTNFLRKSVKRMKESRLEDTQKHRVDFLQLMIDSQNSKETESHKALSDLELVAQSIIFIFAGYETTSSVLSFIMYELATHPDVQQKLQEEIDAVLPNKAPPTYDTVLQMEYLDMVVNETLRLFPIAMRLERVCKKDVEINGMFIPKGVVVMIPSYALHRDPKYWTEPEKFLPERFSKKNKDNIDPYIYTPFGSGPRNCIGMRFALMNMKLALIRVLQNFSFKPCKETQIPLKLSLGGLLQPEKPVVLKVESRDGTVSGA

[4] = Cmax in rat at 3 mg/kg, po; assay type: ADME, organism-based; set-up: dose 3 mg/kg, route oral; settings: in vivo; in short: as §2
[5] = Half life in rat at 3 mg/kg, po; assay type: ADME, organism-based; set-up: dose 3 mg/kg, route oral; settings: in vivo; in short: as §2
Rattus norvegicus [6] = experiment: Reduction of uric acid level in rat serum at 1 mg/kg, po after 6 hrs by phosphotungstic acid method; assay type: functional; set-up: scale not given: the % may be the effect or the level left; in short: as §1

Chain of Xanthine dehydrogenase/oxidase (P80457 whole entry): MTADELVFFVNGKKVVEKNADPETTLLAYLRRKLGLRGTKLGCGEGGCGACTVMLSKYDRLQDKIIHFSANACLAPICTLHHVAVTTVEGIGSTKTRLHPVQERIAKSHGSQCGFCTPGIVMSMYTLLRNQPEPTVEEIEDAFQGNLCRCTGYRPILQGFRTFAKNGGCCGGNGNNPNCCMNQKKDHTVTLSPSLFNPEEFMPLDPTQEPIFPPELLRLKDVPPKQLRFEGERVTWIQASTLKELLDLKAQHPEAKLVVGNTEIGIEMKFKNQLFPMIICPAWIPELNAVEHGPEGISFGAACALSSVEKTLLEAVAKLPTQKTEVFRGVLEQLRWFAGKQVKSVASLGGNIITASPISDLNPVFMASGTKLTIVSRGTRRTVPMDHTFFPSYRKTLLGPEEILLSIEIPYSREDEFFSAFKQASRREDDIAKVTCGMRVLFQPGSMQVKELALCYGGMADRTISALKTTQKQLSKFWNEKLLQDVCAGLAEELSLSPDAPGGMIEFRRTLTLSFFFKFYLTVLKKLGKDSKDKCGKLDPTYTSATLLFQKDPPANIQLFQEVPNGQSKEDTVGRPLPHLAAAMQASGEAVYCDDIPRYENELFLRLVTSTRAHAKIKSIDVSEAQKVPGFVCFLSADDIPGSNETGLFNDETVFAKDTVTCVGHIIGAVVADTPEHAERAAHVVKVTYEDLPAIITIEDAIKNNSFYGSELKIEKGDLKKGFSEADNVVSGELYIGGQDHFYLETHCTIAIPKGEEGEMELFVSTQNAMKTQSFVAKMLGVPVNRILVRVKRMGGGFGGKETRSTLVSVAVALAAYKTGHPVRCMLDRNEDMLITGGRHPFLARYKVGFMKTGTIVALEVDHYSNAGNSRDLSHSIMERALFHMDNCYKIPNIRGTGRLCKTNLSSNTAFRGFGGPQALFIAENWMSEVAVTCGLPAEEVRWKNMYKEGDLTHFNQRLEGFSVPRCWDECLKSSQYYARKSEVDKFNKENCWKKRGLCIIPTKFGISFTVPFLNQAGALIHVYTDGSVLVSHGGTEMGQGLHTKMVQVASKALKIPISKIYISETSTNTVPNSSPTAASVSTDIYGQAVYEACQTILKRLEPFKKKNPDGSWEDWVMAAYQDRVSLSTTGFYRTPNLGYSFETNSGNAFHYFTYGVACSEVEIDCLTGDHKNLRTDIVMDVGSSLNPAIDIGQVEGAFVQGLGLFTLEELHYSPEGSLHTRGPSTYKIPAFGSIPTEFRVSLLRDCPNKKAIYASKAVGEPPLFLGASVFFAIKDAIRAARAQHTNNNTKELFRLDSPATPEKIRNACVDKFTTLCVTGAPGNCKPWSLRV

| Structure (SMILES) | IC50 [1] | inhibition at 10 µM (CYP3A4) | Activity (Rattus norvegicus [2]) | other results |
| --- | --- | --- | --- | --- |
| COc1cc(-c2n[nH]c(-c3ccc(OCC(C)C)c([N+](=O)[O-])c3)n2)ccn1 | > 10000 nM | 6.4% | – | – |
| Cc1cc(-c2nnc(-c3ccc(OCC(C)C)c([N+](=O)[O-])c3)[nH]2)cc(Cl)n1 | > 10000 nM | 10.9% | – | – |
| CC(C)COc1ccc(NC(=O)C(=O)O)cc1Cl | 7300 nM | – | – | – |
| COCCOc1ccc(-c2nc(-c3ccnc(C)c3)n[nH]2)cc1C#N | 64 nM | – | 36.5% | – |
| CC(C)COc1ccc(-c2nc(-c3cccnc3)n[nH]2)cc1[N+](=O)[O-] | 5900 nM | 18.2% | – | – |
| Cc1cc(-c2n[nH]c(-c3ccc(OCCO)c(C#N)c3)n2)ccn1 | 40 nM | – | 10.9% | – |
| Cc1cc(-c2n[nH]c(-c3ccc(O)c(C#N)c3)n2)ccn1 | 43 nM | – | -8.2% | – |
| Cc1cc(-c2n[nH]c(-c3ccc(OCC4COC(C)(C)O4)c(C#N)c3)n2)ccn1 (stereo not given) | 60 nM | – | 27.9% | – |
| Cc1cc(-c2nnc(-c3ccc(OCC(=O)O)c(C#N)c3)[nH]2)ccn1 | 110 nM | – | – | – |
| CC(C)COc1ccc(-c2nc(-c3ccccn3)n[nH]2)cc1[N+](=O)[O-] | > 10000 nM | – | – | – |
| CC(C)COc1ccc(-c2nc(-c3ccnc(Cl)c3)n[nH]2)cc1[N+](=O)[O-] | – | 7.1% | – | Activity (Rattus norvegicus [6]): 40.6% |
| Cc1cc(-c2nnc(-c3ccc(OCC(C)C)c(C(=O)O)c3)[nH]2)ccn1 | > 10000 nM | – | – | – |

The next lines start with results.

| IC50 [1] | inhibition at 10 µM (CYP3A4) | Structure (SMILES) | Activity (Rattus norvegicus [2]) | other results |
| --- | --- | --- | --- | --- |
| 20 nM | – | CCOC(=O)c1cc(-c2nc(-c3ccnc(C)c3)n[nH]2)ccc1OCC(C)C | 42.4% | – |
| 3.7 nM | 80.9% | CC(C)COc1ccc(-c2n[nH]c(-c3ccncc3)n2)cc1[N+](=O)[O-] | 33.7% | Activity (Cytochrome P450 1A2): Active; Activity (Cytochrome P450 2C9): Active; Activity (Cytochrome P450 2C19): Active; Activity (Cytochrome P450 2D6): Active; Cmax [3]: 13.8 ng/mL |
| 24 nM | 16.5% | COCCOCOc1ccc(-c2nc(-c3ccnc(C)c3)n[nH]2)cc1C#N | 40% | Cmax [4]: 360 ng/mL; half-life [5]: 27 min |
| 15 nM | – | CC(C)COc1ccc(NC(=O)Nc2ccncc2)cc1[N+](=O)[O-] | -3.2% | – |
| 24 nM | – | COCOc1ccc(-c2nc(-c3ccnc(C)c3)n[nH]2)cc1C#N | 27% | – |
| 26 nM | – | CCCCOCCOCCOc1ccc(-c2nc(-c3ccnc(C)c3)n[nH]2)cc1C#N | 10.1% | – |
| 10 nM | 7.7% | Cc1cc(-c2nc(-c3ccc(OCC(C)C)c([N+](=O)[O-])c3)n[nH]2)ccn1 | 39.1% | Cmax [3]: 7.8 ng/mL |
| 31 nM | -6.7% | COCCOCCOc1ccc(-c2nc(-c3ccnc(C)c3)n[nH]2)cc1C#N | 52% | Cmax [4]: 712 ng/mL; half-life [5]: 58.2 min |
| 17 nM | 16.8% | Cc1cc(-c2nc(-c3ccc(OCC(C)C)c(C#N)c3)n[nH]2)ccn1 | 46% | Cmax [3]: 4.5 ng/mL; Cmax [4]: 16.7 ng/mL; half-life [5]: 22.2 min |
| 21 nM | – | Cc1cc(-c2n[nH]c(-c3ccc(OCCOCCOCCCl)c(C#N)c3)n2)ccn1 | 40.7% | Cmax [4]: 684 ng/mL; half-life [5]: 31.2 min |
